ChEMBL document CHEMBL3576819, “Design, synthesis, biological evaluation and molecular docking studies of phenylpropanoid derivatives as potent anti-hepatitis B virus agents” (Eur J Med Chem, 2015)
pIC50: −log10 of the molar value.

Columns and labels:
[1] = Cytotoxicity against human HepG2.2.15 cells assessed as cell death after 9 days by MTT assay; format: cell-based, HepG2 2.2.15
In short: (§1)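 HepG2.2.15 cells (MEM, 10% FBS, 380 µg/ml G418, 37 °C, 5% CO2) seeded at 1×10^5 cells/ml, cultured 24 h, then exposed to various drug concentrations; drug-containing medium renewed every 3 d. OD read at 450 nm after 9 days; percent cell death calculated; CC50 = concentration killing 50% of cells. Means of at least two experiments.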

[2] = system: Hepatitis B virus; assay: Antiviral activity against Hepatitis B virus infected in human HepG2.2.15 cells assessed as inhibition of HBsAg secretion by ELISA; format: functional, organism-based; conditions: HepG2 2.2.15
In short: (§2)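 HepG2.2.15 cells (MEM, 10% FBS, 380 µg/ml G418) seeded at 1×10^5 cells/ml, held 24 h at 37 °C, then treated with various drug concentrations; medium with drug renewed every 3 d for up to 9 d. Culture medium sampled on days 3, 6 and 9, stored at -20 °C, and assayed for secreted antigen. Lamivudine as positive control; IC50 = 50% inhibition of secretion; means of at least two experiments.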

[3] = system: Hepatitis B virus; assay: Antiviral activity against Hepatitis B virus infected in human HepG2.2.15 cells assessed as inhibition of HBeAg secretion by ELISA; format: functional, organism-based; conditions: HepG2 2.2.15; in short: as §2
[4] = Selectivity index, ratio of CC50 for human HepG2.2.15 cells to IC50 for Hepatitis B virus infected in human HepG2.2.15 cells assessed as inhibition of HBsAg secretion; format: functional
In short: (§3)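 Selectivity index computed as CC50/IC50, with CC50 from cell death of HepG2.2.15 cells after 9 days of treatment (OD 450 nm) and IC50 from 50% inhibition of HBeAg or HBsAg secretion in the same cells; medium with drug renewed every 3 d.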

[5] = Selectivity index, ratio of CC50 for human HepG2.2.15 cells to IC50 for Hepatitis B virus infected in human HepG2.2.15 cells assessed as inhibition of HBeAg secretion; format: functional; in short: as §3
[6] = system: Hepatitis B virus; assay: Antiviral activity against Hepatitis B virus infected in human HepG2.2.15 cells assessed as inhibition of HBeAg secretion at 150 uM after 6 days by ELISA; format: functional; conditions: HepG2 2.2.15, 144 h; in short: as §2
[7] = system: Hepatitis B virus; assay: Antiviral activity against Hepatitis B virus infected in human HepG2.2.15 cells assessed as cell survival at 37.5 uM after 9 days (reference value: 100%); format: functional; conditions: HepG2 2.2.15, 216 h; in short: as §1
[8] = system: Hepatitis B virus; assay: Antiviral activity against Hepatitis B virus infected in human HepG2.2.15 cells assessed as inhibition of HBsAg secretion at 300 uM after 9 days by ELISA; format: functional; conditions: HepG2 2.2.15, 216 h; in short: as §2
[9] = system: Hepatitis B virus; assay: Antiviral activity against Hepatitis B virus infected in human HepG2.2.15 cells assessed as inhibition of HBeAg secretion at 75 uM after 3 days by ELISA; format: functional; conditions: HepG2 2.2.15, 72 h; in short: as §2
[10] = system: Hepatitis B virus; assay: Antiviral activity against Hepatitis B virus infected in human HepG2.2.15 cells assessed as inhibition of HBeAg secretion at 300 uM after 9 days by ELISA; format: functional; conditions: HepG2 2.2.15, 216 h; in short: as §2
[11] = system: Hepatitis B virus; assay: Antiviral activity against Hepatitis B virus infected in human HepG2.2.15 cells assessed as inhibition of HBsAg secretion at 75 uM after 3 days by ELISA; format: functional; conditions: HepG2 2.2.15, 72 h; in short: as §2
[12] = system: Hepatitis B virus; assay: Antiviral activity against Hepatitis B virus infected in human HepG2.2.15 cells assessed as inhibition of HBsAg secretion at 150 uM after 6 days by ELISA; format: functional; conditions: HepG2 2.2.15, 144 h; in short: as §2
[13] = system: Hepatitis B virus; assay: Antiviral activity against Hepatitis B virus infected in human HepG2.2.15 cells assessed as inhibition of HBeAg secretion at 75 uM after 6 days by ELISA; format: functional; conditions: HepG2 2.2.15, 144 h; in short: as §2
[14] = system: Hepatitis B virus; assay: Antiviral activity against Hepatitis B virus infected in human HepG2.2.15 cells assessed as inhibition of HBeAg secretion at 150 uM after 9 days by ELISA; format: functional; conditions: HepG2 2.2.15, 216 h; in short: as §2
[15] = system: Hepatitis B virus; assay: Antiviral activity against Hepatitis B virus infected in human HepG2.2.15 cells assessed as inhibition of HBsAg secretion at 150 uM after 9 days by ELISA; format: functional; conditions: HepG2 2.2.15, 216 h; in short: as §2
[16] = system: Hepatitis B virus; assay: Antiviral activity against Hepatitis B virus infected in human HepG2.2.15 cells assessed as inhibition of HBeAg secretion at 75 uM after 9 days by ELISA; format: functional; conditions: HepG2 2.2.15, 216 h; in short: as §2
[17] = system: Hepatitis B virus; assay: Antiviral activity against Hepatitis B virus infected in human HepG2.2.15 cells assessed as inhibition of HBsAg secretion at 150 uM after 3 days by ELISA; format: functional; conditions: HepG2 2.2.15, 72 h; in short: as §2
[18] = system: Hepatitis B virus; assay: Antiviral activity against Hepatitis B virus infected in human HepG2.2.15 cells assessed as inhibition of HBeAg secretion at 150 uM after 3 days by ELISA; format: functional; conditions: HepG2 2.2.15, 72 h; in short: as §2
[19] = system: Hepatitis B virus; assay: Antiviral activity against Hepatitis B virus infected in human HepG2.2.15 cells assessed as inhibition of HBeAg secretion at 300 uM after 6 days by ELISA; format: functional; conditions: HepG2 2.2.15, 144 h; in short: as §2
[20] = system: Hepatitis B virus; assay: Antiviral activity against Hepatitis B virus infected in human HepG2.2.15 cells assessed as inhibition of HBsAg secretion at 75 uM after 6 days by ELISA; format: functional; conditions: HepG2 2.2.15, 144 h; in short: as §2
[21] = system: Hepatitis B virus; assay: Antiviral activity against Hepatitis B virus infected in human HepG2.2.15 cells assessed as inhibition of HBsAg secretion at 300 uM after 3 days by ELISA; format: functional; conditions: HepG2 2.2.15, 72 h; in short: as §2
[22] = system: Hepatitis B virus; assay: Antiviral activity against Hepatitis B virus infected in human HepG2.2.15 cells assessed as inhibition of HBeAg secretion at 37.5 uM after 3 days by ELISA; format: functional; conditions: HepG2 2.2.15, 72 h; in short: as §2
[23] = system: Hepatitis B virus; assay: Antiviral activity against Hepatitis B virus infected in human HepG2.2.15 cells assessed as inhibition of HBeAg secretion at 300 uM after 3 days by ELISA; format: functional; conditions: HepG2 2.2.15, 72 h; in short: as §2
[24] = system: Hepatitis B virus; assay: Antiviral activity against Hepatitis B virus infected in human HepG2.2.15 cells assessed as cell survival at 150 uM after 9 days (reference value: 100%); format: functional; conditions: HepG2 2.2.15, 216 h; in short: as §1
[25] = system: Hepatitis B virus; assay: Antiviral activity against Hepatitis B virus infected in human HepG2.2.15 cells assessed as inhibition of HBsAg secretion at 300 uM after 6 days by ELISA; format: functional; conditions: HepG2 2.2.15, 144 h; in short: as §2
[26] = system: Hepatitis B virus; assay: Antiviral activity against Hepatitis B virus infected in human HepG2.2.15 cells assessed as inhibition of HBsAg secretion at 37.5 uM after 6 days by ELISA; format: functional; conditions: HepG2 2.2.15, 144 h; in short: as §2
[27] = system: Hepatitis B virus; assay: Antiviral activity against Hepatitis B virus infected in human HepG2.2.15 cells assessed as inhibition of HBsAg secretion at 37.5 uM after 9 days by ELISA; format: functional; conditions: HepG2 2.2.15, 216 h; in short: as §2
[28] = system: Hepatitis B virus; assay: Antiviral activity against Hepatitis B virus infected in human HepG2.2.15 cells assessed as cell survival at 300 uM after 9 days (reference value: 100%); format: functional; conditions: HepG2 2.2.15, 216 h; in short: as §1
[29] = system: Hepatitis B virus; assay: Antiviral activity against Hepatitis B virus infected in human HepG2.2.15 cells assessed as cell survival at 75 uM after 9 days (reference value: 100%); format: functional; conditions: HepG2 2.2.15, 216 h; in short: as §1
[30] = system: Hepatitis B virus; assay: Antiviral activity against Hepatitis B virus infected in human HepG2.2.15 cells assessed as inhibition of HBeAg secretion at 37.5 uM after 6 days by ELISA; format: functional; conditions: HepG2 2.2.15, 144 h; in short: as §2
[31] = system: Hepatitis B virus; assay: Antiviral activity against Hepatitis B virus infected in human HepG2.2.15 cells assessed as inhibition of HBeAg secretion at 37.5 uM after 9 days by ELISA; format: functional; conditions: HepG2 2.2.15, 216 h; in short: as §2
[32] = system: Hepatitis B virus; assay: Antiviral activity against Hepatitis B virus infected in human HepG2.2.15 cells assessed as inhibition of HBsAg secretion at 75 uM after 9 days by ELISA; format: functional; conditions: HepG2 2.2.15, 216 h; in short: as §2

O=C(O)/C=C/c1ccc2c(c1)OCO2
CC50 at 216 h [1]: 503 µM
pIC50 [2]: 3.36
pIC50 [3]: 3.28
Ratio CC50/IC50 [4]: 1.16
Ratio CC50/IC50 [5]: 0.96

COc1cc(/C=C/C(=O)O/N=C/c2ccccn2)cc(OC)c1OC
inhibition at 150 µM [6]: 35.1%
viability at 37.5 µM [7]: 108%
inhibition at 300 µM [8]: 66.7%
inhibition at 75 µM [9]: 20.3%
inhibition at 300 µM [10]: 61.1%
inhibition at 75 µM [11]: 2.96%
inhibition at 150 µM [12]: 29.6%
inhibition at 75 µM [13]: 29.2%
inhibition at 150 µM [14]: 47.9%
CC50 at 216 h [1]: 787 µM
inhibition at 150 µM [15]: 47.3%
inhibition at 75 µM [16]: 41.2%
inhibition at 150 µM [17]: 8.39%
inhibition at 150 µM [18]: 28.2%
pIC50 [2]: 3.85
pIC50 [3]: 3.82
inhibition at 300 µM [19]: 53.6%
inhibition at 75 µM [20]: 17.2%
Ratio CC50/IC50 [4]: 5.52
inhibition at 300 µM [21]: 15.1%
inhibition at 37.5 µM [22]: 13.4%
Ratio CC50/IC50 [5]: 5.25
inhibition at 300 µM [23]: 34.2%
viability at 150 µM [24]: 98.1%
inhibition at 300 µM [25]: 40.5%
inhibition at 37.5 µM [26]: 12.7%
inhibition at 37.5 µM [27]: 24.1%
viability at 300 µM [28]: 89%
viability at 75 µM [29]: 107%
inhibition at 37.5 µM [30]: 21.4%
inhibition at 37.5 µM [31]: 30.2%
inhibition at 75 µM [32]: 39.2%

COc1cc(C=O)cc(OC)c1OC
CC50 at 216 h [1]: > 1500 µM

COc1cc(C=O)cc2c1OCO2
CC50 at 216 h [1]: 1080 µM

COc1cc(/C=C/C(=O)O)cc2c1OCO2
CC50 at 216 h [1]: 667 µM
pIC50 [2]: 3.39
pIC50 [3]: 3.32
Ratio CC50/IC50 [4]: 1.62
Ratio CC50/IC50 [5]: 1.4

O/N=C/c1ccco1
CC50 at 216 h [1]: 475 µM
pIC50 [2]: 3.32
pIC50 [3]: 3.28
Ratio CC50/IC50 [4]: 1.01
Ratio CC50/IC50 [5]: 0.91

COc1ccc(/C=C/C(=O)O/N=C/c2ccccn2)cc1OC
inhibition at 150 µM [6]: 47.4%
viability at 37.5 µM [7]: 107%
inhibition at 300 µM [8]: 61.3%
inhibition at 75 µM [9]: 27.7%
inhibition at 300 µM [10]: 59.2%
inhibition at 75 µM [11]: 2.54%
inhibition at 150 µM [12]: 26.8%
inhibition at 75 µM [13]: 32.9%
inhibition at 150 µM [14]: 48.4%
CC50 at 216 h [1]: 545 µM
inhibition at 150 µM [15]: 54.5%
inhibition at 75 µM [16]: 40.3%
inhibition at 150 µM [17]: 10.8%
inhibition at 150 µM [18]: 36.7%
pIC50 [2]: 3.82
pIC50 [3]: 3.79
inhibition at 300 µM [19]: 56.9%
inhibition at 75 µM [20]: 19.5%
Ratio CC50/IC50 [4]: 3.59
inhibition at 300 µM [21]: 13.3%
inhibition at 37.5 µM [22]: 19.3%
Ratio CC50/IC50 [5]: 3.37
inhibition at 300 µM [23]: 50.4%
viability at 150 µM [24]: 102%
inhibition at 300 µM [25]: 32.8%
inhibition at 37.5 µM [26]: 11.2%
inhibition at 37.5 µM [27]: 19.8%
viability at 300 µM [28]: 99.5%
viability at 75 µM [29]: 104%
inhibition at 37.5 µM [30]: 24.7%
inhibition at 37.5 µM [31]: 27%
inhibition at 75 µM [32]: 36.7%
